Reference: ChEMBL document CHEMBL3124838, “Discovery of 6-aryl-azabenzimidazoles that inhibit the TBK1/IKK-ε kinases” (Bioorg Med Chem Lett, 2014)

Legend:
[1] = target: T1, Inhibitor of nuclear factor kappa-B kinase subunit epsilon (Homo sapiens, UniProt Q14164); test: Inhibition of IKK-epsilon (unknown origin) using 5FAM-AKELDQGSLCTpSFVGTLQ-NH2 as substrate by microfluidic mobility shift assay
T1 sequence (Q14164 whole entry): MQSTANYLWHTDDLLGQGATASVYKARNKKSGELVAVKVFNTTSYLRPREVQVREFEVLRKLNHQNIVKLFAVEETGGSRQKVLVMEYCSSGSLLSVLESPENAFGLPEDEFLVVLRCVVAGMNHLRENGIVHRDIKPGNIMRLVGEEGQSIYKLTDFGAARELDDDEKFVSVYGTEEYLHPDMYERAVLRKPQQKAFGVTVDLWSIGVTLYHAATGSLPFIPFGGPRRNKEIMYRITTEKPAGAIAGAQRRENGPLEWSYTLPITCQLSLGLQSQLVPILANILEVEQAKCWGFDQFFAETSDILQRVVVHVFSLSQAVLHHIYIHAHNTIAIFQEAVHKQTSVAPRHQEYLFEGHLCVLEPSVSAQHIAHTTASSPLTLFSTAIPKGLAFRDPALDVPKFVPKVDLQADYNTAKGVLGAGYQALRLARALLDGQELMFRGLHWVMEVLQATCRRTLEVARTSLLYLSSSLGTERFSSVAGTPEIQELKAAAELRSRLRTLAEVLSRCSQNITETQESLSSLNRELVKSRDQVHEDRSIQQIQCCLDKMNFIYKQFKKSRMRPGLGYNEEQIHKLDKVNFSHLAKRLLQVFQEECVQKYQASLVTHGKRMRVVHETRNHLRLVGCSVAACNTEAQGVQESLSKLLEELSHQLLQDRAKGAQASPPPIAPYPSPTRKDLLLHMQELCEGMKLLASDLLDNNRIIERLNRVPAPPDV
Summary of the method: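 Recombinant IKK-ε (4 nM) in HEPES buffer with 1.5 µM 5FAM-labelled peptide substrate, ATP at its K_M, and 10 mM MgCl2. The 10-point titration used half-log serial dilutions. Reactions ran at room temperature for a set time, were quenched with EDTA-containing HEPES, and were read by microfluidic mobility shift. Percent inhibition came from the ratio of phosphorylated to total peptide.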

[2] = target: T2, Serine/threonine-protein kinase TBK1 (Homo sapiens, UniProt Q9UHD2); test: Inhibition of recombinant full-length TBK1 (unknown origin) using CK1tide as substrate by microfluidic mobility shift assay
T2 sequence (Q9UHD2 whole entry): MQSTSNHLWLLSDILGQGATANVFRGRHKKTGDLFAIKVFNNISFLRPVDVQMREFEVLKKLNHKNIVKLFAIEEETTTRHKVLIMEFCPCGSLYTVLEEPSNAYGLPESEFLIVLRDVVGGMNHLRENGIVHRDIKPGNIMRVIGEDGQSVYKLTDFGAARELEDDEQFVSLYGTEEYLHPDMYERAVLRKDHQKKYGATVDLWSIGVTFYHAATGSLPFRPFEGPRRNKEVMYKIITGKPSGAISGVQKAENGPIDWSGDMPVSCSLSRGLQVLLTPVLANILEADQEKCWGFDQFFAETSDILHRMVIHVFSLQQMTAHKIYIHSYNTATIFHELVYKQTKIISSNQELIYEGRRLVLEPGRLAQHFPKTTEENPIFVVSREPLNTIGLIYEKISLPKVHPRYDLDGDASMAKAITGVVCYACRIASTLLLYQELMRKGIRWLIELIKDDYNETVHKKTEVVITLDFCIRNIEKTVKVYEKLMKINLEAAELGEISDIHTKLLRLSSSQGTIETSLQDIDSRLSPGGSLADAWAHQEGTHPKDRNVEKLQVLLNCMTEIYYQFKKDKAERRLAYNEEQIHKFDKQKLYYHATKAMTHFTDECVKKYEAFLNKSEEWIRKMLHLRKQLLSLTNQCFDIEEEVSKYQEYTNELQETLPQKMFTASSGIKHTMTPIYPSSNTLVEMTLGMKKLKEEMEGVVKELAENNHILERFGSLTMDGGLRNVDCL

[3] = target: T2, Serine/threonine-protein kinase TBK1; test: Inhibition of TBK1 in HEK293 cells after 4.5 hrs by ISRE-luciferase reporter gene assay in presence of poly I:C; format: cell-based
[4] = target: Cyclin-dependent kinase 2 (Homo sapiens, UniProt P24941); test: Inhibition of CDK2 (unknown origin)
Aurora kinase B = Aurora kinase B (Homo sapiens, UniProt Q96GD4); test: Inhibition of aurora B (unknown origin)
Aurora kinase B, sequence (Q96GD4 whole entry): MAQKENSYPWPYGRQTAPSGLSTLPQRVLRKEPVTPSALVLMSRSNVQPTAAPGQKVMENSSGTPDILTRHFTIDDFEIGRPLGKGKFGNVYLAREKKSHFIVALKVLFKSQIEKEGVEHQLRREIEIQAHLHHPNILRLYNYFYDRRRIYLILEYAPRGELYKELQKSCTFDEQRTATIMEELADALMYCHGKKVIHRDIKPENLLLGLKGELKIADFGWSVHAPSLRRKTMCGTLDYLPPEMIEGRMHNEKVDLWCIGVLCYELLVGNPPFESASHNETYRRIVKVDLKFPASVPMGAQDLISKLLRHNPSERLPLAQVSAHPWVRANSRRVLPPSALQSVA

SMILES	IC50 [1] [nM]	IC50 [2] [nM]	IC50 [3] [nM]	IC50 [4] [nM]	IC50 (Aurora kinase B) [nM]
CNc1c(-c2ccc(C(=O)O)s2)cnc2[nH]c(-c3ccc(OC)cc3)nc12	3300	1040			
COc1ccc(-c2nc3c(OCCCNC(=O)C4CCCC4)c(-c4csc(C(=O)O)c4)cnc3[nH]2)cc1	1100	460	> 3000	> 30000	1300
CNc1c(-c2ccc(C(=O)O)cc2)cnc2nc(-c3ccc(OC)cc3)[nH]c12		1800			
O=C(O)c1ccc(-c2cnc3nc(-c4ccc(OCCN5CCCCC5)cc4)[nH]c3c2)cc1		859			
COc1ccc(-c2nc3c(OCCCNC(=O)C4CCCC4)c(Br)cnc3[nH]2)cc1	> 30000	759		> 30000	156
COc1ccc(-c2nc3ncc(-c4cc(C(=O)O)co4)cc3[nH]2)cc1	11600	1050	> 30000		
COc1ccc(-c2nc3cc(-c4csc(C#N)c4)cnc3[nH]2)cc1	> 30000	> 30000			
COc1ccc(-c2nc3c(NCCCNC(=O)C4CCCC4)c(-c4nc(C(=O)NCC(C)C)cs4)cnc3[nH]2)cc1	3230	388	128	> 30000	2470
COc1ccc(-c2nc3cc(-c4csc(C(C)=O)c4)cnc3[nH]2)cc1	6750	650	1780	> 30000	12100

Now those with a lower IC50 [2], led by results:

IC50 [1] [nM]	IC50 [2] [nM]	IC50 [3] [nM]	IC50 [4] [nM]	IC50 (Aurora kinase B) [nM]	SMILES
2560	203	851			CNC(=O)c1cc(-c2cnc3nc(-c4ccc(OC)cc4)[nH]c3c2)cs1
330	100	136	> 30000	1680	COc1ccc(-c2nc3cc(-c4csc(C(=O)NCC(C)(C)CO)c4)cnc3[nH]2)cc1
412	98	170	> 30000	1380	COCCNC(=O)c1cc(-c2cnc3[nH]c(-c4ccc(OC)cc4)nc3c2)cs1
867	256	> 30000			COc1ccc(-c2nc3ncc(-c4ccc(C(=O)O)s4)cc3[nH]2)cc1
42	9	7	1450	284	COc1ccc(-c2nc3c(NCCCNC(=O)C4CCCC4)c(-c4nc(C(N)=O)cs4)cnc3[nH]2)cc1
395	129	> 30000			COc1ccc(-c2nc3cc(-c4cc(C(=O)O)cs4)cnc3[nH]2)cc1
114	49	> 30000			COc1ccc(-c2nc3ncc(-c4csc(C(=O)O)c4)cc3[nH]2)cc1
469	93	72	> 30000	> 5320	COc1cc2ncn(-c3cc(OCc4ccccc4S(C)(=O)=O)c(C#N)s3)c2cc1OC [GSK-319347A]
158	36	2170	13600	299	COc1ccc(-c2nc3c(NCCCNC(=O)C4CCCC4)c(-c4nc(C(=O)O)cs4)cnc3[nH]2)cc1
1090	219	89	> 30000	2820	CCC(C)CNC(=O)c1cc(-c2cnc3[nH]c(-c4ccc(OC)cc4)nc3c2)cs1 (stereo not given)
448	46	165	> 30000	889	COc1ccc(-c2nc3c(NCCCNC(=O)C4CCCC4)c(C(N)=S)cnc3[nH]2)cc1
205	30	268	984	2300	COc1ccc(-c2nc3cc(-c4csc(C(N)=O)c4)cnc3[nH]2)cc1
